Active and inactive are the calls of the source. The rule behind the calls is not given here.
Tests used:
[1] = Stabilization of d[AGAG3AG2GCGCTG3AG2AG3GCT] sequence of c-kit1 G-quadruplex DNA assessed as change in melting temperature at 1 uM by FRET assay
How it was run: (§1)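 Dual-labelled FAM/TAMRA oligos at 400nM in 60mM KCl potassium cacodylate buffer, pH 7.4, heated to 85 °C for 10 min, then cooled. Ligand added to 1µM; buffer alone as negative control. Excitation 450–495nm, emission read at 515–545nm every 0.5 °C from 30–100 °C. ΔTm is ligand Tm minus control Tm, from four experiments ± maximum sd; c-kit1 curves fitted to sigmoids.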

[2] = Stabilization of d[G3(T2AG3)3] sequence of F21T telomeric G-quadruplex DNA assessed as change in melting temperature at 1 uM by FRET assay
How it was run: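 Dual-labelled oligo (5′-FAM, 3′-TAMRA) at 400nM in FRET buffer (60mM KCl, K cacodylate, pH 7.4), heated to 85 °C for 10 min, cooled to room temperature. Ligand added from DMSO dilution. Excitation 450–495nm, emission 515–545nm, read every 0.5 °C from 30–100 °C. ΔTm from four experiments: averaged ligand Tm minus averaged buffer-control Tm, ± maximum sd.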

[3] = Stabilization of d[C3G3CG3CGCGAG3AG4AG2] sequence of c-kit2 G-quadruplex DNA assessed as change in melting temperature at 1 uM by FRET assay; how it was run: as §1
[4] = Stabilization of d[(TA)2GC(TA)2T6(TA)2]GC(TA)2 sequence of duplex DNA assessed as change in melting temperature at 1 uM by FRET assay; how it was run: as §1
[5] = Stabilization of d[G3(T2AG3)3] sequence of F21T telomeric G-quadruplex DNA assessed as change in melting temperature at 1 uM by FRET assay relative to BRACO-19 in presence of calf thymus DNA
How it was run: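 F21T FRET melting with ligand at 1µM in the presence of calf thymus DNA competitor at increasing bp concentrations. Retained stabilization, from three experiments, normalized to the ligand's ΔTm with no competitor (100%) ± normalized sd.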

Homo sapiens = species on record: Homo sapiens; assay: Binding affinity to biotin-labeled human telomeric d[AG3(T2AG3)3] sequence by surface plasmon resonance analysis
How it was run: (§2)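 Streptavidin chip with 5′-biotinylated DNA immobilized to 350-400 RU; blank reference flow cell. Run in 10mM HEPES, 100mM KCl, 3mM EDTA, P20 surfactant, pH 7.3, 25°C. Ligand 1nM to 10µM (from 20mM DMSO stock) injected at 50µl/min for 5–10 min to steady state, then 10 min buffer dissociation; glycine pH 2.0 regeneration between cycles.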

[6] = Binding affinity to biotin-labeled d[(AG3)2CGCTG3AG2AG3] sequence of c-kit1 G-quadruplex DNA by surface plasmon resonance analysis; how it was run: as §2
[7] = Binding affinity to biotin-labeled d[(CG3)2CGCGAG3AG4] sequence of c-kit2 G-quadruplex DNA by surface plasmon resonance analysis; how it was run: as §2
[8] = Binding affinity to biotin-labeled d[(AG3TG4)2A] sequence of c-myc G-quadruplex DNA by surface plasmon resonance analysis; how it was run: as §2
[9] = Binding affinity to biotin-labeled d[CGA2T2CGTCTC2GA2T2CG] sequence of duplex DNA by surface plasmon resonance analysis; how it was run: as §2
[10] = Selectivity ratio of equilibrium binding constant K for human telomeric d[AG3(T2AG3)3] sequence to equilibrium binding constant K for d[CGA2T2CGTCTC2GA2T2CG] sequence of duplex DNA
[11] = Selectivity ratio of equilibrium binding constant K for d[(AG3)2CGCTG3AG2AG3] sequence of c-kit1 G-quadruplex DNA to equilibrium binding constant K for d[CGA2T2CGTCTC2GA2T2CG] sequence of duplex DNA
[12] = Selectivity ratio of equilibrium binding constant K for d[(CG3)2CGCGAG3AG4] sequence of c-kit2 G-quadruplex DNA to equilibrium binding constant K for d[CGA2T2CGTCTC2GA2T2CG] sequence of duplex DNA
[13] = Selectivity ratio of equilibrium binding constant K for d[(AG3TG4)2A] sequence of c-myc G-quadruplex DNA to equilibrium binding constant K for d[CGA2T2CGTCTC2GA2T2CG] sequence of duplex DNA
[14] = target: T1, Telomerase reverse transcriptase (Homo sapiens, UniProt O14746); assay: Inhibition of telomerase by TRAP-LIG assay
T1 sequence (O14746 whole entry): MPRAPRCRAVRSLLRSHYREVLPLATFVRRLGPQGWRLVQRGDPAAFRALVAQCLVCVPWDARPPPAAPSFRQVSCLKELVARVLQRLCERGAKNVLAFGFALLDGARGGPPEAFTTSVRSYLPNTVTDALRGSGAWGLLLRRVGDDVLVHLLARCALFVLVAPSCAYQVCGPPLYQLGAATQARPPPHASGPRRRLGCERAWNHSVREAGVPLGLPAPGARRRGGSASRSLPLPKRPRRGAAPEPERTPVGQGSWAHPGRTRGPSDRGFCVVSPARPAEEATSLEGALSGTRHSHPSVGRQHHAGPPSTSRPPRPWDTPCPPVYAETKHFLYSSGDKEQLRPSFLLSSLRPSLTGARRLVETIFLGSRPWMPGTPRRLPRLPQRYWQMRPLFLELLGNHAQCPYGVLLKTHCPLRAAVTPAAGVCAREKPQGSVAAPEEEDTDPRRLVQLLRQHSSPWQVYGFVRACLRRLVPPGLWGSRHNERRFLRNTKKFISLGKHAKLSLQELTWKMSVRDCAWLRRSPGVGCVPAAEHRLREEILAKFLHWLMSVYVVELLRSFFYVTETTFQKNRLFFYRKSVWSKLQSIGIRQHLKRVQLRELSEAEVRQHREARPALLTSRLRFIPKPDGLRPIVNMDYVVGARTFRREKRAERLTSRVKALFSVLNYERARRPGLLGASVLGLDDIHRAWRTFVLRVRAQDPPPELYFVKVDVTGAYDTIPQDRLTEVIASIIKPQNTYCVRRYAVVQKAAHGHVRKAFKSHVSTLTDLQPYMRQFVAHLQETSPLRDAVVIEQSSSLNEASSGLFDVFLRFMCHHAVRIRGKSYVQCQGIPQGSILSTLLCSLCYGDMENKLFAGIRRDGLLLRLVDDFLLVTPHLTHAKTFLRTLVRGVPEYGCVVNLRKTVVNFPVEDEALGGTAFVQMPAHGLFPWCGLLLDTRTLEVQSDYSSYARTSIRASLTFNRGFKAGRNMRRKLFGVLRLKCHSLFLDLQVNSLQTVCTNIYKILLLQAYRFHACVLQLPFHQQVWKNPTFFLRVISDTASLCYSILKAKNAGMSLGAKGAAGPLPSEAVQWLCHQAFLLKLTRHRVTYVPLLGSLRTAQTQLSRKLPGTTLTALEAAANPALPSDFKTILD

[15] = target: T1, Telomerase reverse transcriptase; assay: Inhibition of telomerase at 50 uM by TRAP-LIG assay relative to control
MCF7 [16] = assay: Cytotoxicity against human MCF7 cells after 96 hrs by SRB assay; type: functional, cell-based; settings: MCF7, 96 h
A549 [17] = assay: Cytotoxicity against human A549 cells after 96 hrs by SRB assay; type: functional, cell-based; settings: A549, 96 h
[18] = Cytotoxicity against human WI38 cells after 96 hrs by SRB assay; type: cell-based; settings: WI-38, 96 h
MCF7 [19] = assay: Cytotoxicity against human MCF7 cells assessed as population doubling at 1 uM after 1 week […] relative to control; type: functional
How it was run: (§3)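 MCF7 cells (1×10^5) treated with sub-cytotoxic ligand concentrations for 1 week, biweekly dosing. Cells counted by haemocytometer; population doublings n = (log Pn – log P0)/log2. Values normalized to vehicle control (100%) ± sd, two independent concentrations per ligand.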

MCF7 [20] = assay: Cytotoxicity against human MCF7 cells assessed as population doubling at 1.75 uM after 1 week […] relative to control; type: functional; how it was run: as §3
MCF7 [21] = assay: Cytotoxicity against human MCF7 cells assessed as population doubling at 2.25 uM after 1 week […] relative to control; type: functional; how it was run: as §3
MCF7 [22] = assay: Cytotoxicity against human MCF7 cells assessed as cell senescence at 1.75 uM after 1 week by beta-galactosidase assay; type: functional
MCF7 [23] = assay: Cytotoxicity against human MCF7 cells assessed as cell senescence at 2.25 uM after 1 week by beta-galactosidase assay; type: functional
MCF7 [24] = assay: Selectivity ratio of IC50 for human MCF7 cells to IC50 for human WI38 cells
A549 [25] = assay: Selectivity ratio of IC50 for human A549 cells to IC50 for human WI38 cells
MCF7 [26] = assay: Cytotoxicity against human MCF7 cells assessed as population doubling at 3.50 uM after 1 week […] relative to control; type: functional; how it was run: as §3
MCF7 [27] = assay: Cytotoxicity against human MCF7 cells assessed as population doubling at 2 uM after 1 week […] relative to control; type: functional; how it was run: as §3
MCF7 [28] = assay: Cytotoxicity against human MCF7 cells assessed as cell senescence at 3.5 uM after 1 week by beta-galactosidase assay; type: functional
MCF7 [29] = assay: Cytotoxicity against human MCF7 cells assessed as cell senescence at 2 uM after 1 week by beta-galactosidase assay; type: functional
MCF7 [30] = assay: Cytotoxicity against human MCF7 cells assessed as population doubling at 7 uM after 1 week […] relative to control; type: functional; how it was run: as §3
MCF7 [31] = assay: Cytotoxicity against human MCF7 cells assessed as population doubling at 5 uM after 1 week […] relative to control; type: functional; how it was run: as §3
MCF7 [32] = assay: Cytotoxicity against human MCF7 cells assessed as population doubling at 10 uM after 1 week […] relative to control; type: functional; how it was run: as §3
MCF7 [33] = assay: Cytotoxicity against human MCF7 cells assessed as cell senescence at 5 uM after 1 week by beta-galactosidase assay; type: functional
MCF7 [34] = assay: Cytotoxicity against human MCF7 cells assessed as cell senescence at 10 uM after 1 week by beta-galactosidase assay; type: functional
MCF7 [35] = assay: Cytotoxicity against human MCF7 cells assessed as cell senescence at 1 uM after 1 week by beta-galactosidase assay; type: functional

Row | Structure (SMILES) | change in melting temperature (ΔTm) [1] [°C] | change in melting temperature (ΔTm) [2] [°C] | change in melting temperature (ΔTm) [3] [°C] | change in melting temperature (ΔTm) [4] [°C] | Activity [5] | KA (Homo sapiens) [×10⁶ /M] | KA [6] [×10⁶ /M] | KA [7] [×10⁶ /M] | KA [8] [×10⁶ /M] | KA [9] | Selectivity ratio [10] | Selectivity ratio [11] | Selectivity ratio [12] | Selectivity ratio [13] | EC50 [14] [µM] | inhibition [15] [%] | IC50 (MCF7 [16]) [µM] | IC50 (A549 [17]) [µM] | IC50 [18] [µM] | Ratio IC50 (A549 [25]) | further results
1 | O=C(CCN1CCCC1)Nc1ccc(NC(=O)c2cccc(NC(=O)Nc3cccc(C(=O)Nc4ccc(NC(=O)CCN5CCCC5)cc4)c3)c2)cc1 | 10.2 | 13.5 | 18.7 | 0.4 | Active | 1.1 | 1.4 | 5 | 2.1 | < 1 ×10³ /M | > 400 | > 400 | > 400 | > 400 | > 50 | 6 | 2.6 | 5.3 | 7.5 |  | Activity (MCF7 [19]): 110.4%; Activity (MCF7 [20]): 109.6%; Activity (MCF7 [21]): 66.5%; Activity (MCF7 [22]): 3.1%; Activity (MCF7 [23]): 2.4%
2 | C[n+]1ccc(-c2c3nc(c(-c4cc[n+](C)cc4)c4ccc([nH]4)c(-c4cc[n+](C)cc4)c4ccc([nH]4)c(-c4cc[n+](C)cc4)c4nc2C=C4)C=C3)cc1 |  |  |  |  |  |  |  |  |  |  |  |  |  |  |  |  |  |  |  |  | Activity [15]: inactive
3 | C[n+]1ccc(-c2c3nc(c(-c4cc[n+](C)cc4)c4ccc([nH]4)c(-c4cc[n+](C)cc4)c4nc(c(-c5cc[n+](C)cc5)c5ccc2[nH]5)C=C4)C=C3)cc1 [TMPYP4 CHLORIDE] |  |  |  |  |  |  |  |  |  |  |  |  |  |  | 8.9 |  |  |  |  |  | 
4 | O=C(CN1CCCC1)Nc1cccc(NC(=O)c2ccc(NC(=O)Nc3ccc(C(=O)Nc4cccc(NC(=O)CN5CCCC5)c4)cc3)cc2)c1 | 0.7 | 1.8 | 2 | 2.5 |  |  |  |  |  |  |  |  |  |  |  |  | > 50 | > 50 | > 50 | 1 | Ratio IC50 (MCF7 [24]): 1
5 | O=C(CCN1CCCCC1)Nc1ccc(NC(=O)c2cccc(NC(=O)Nc3cccc(C(=O)Nc4ccc(NC(=O)CCN5CCCCC5)cc4)c3)c2)cc1 | 7 | 5.2 | 7.1 | 0.1 | Active |  |  |  |  |  |  |  |  |  |  |  | 5.1 | > 50 | > 50 | 1 | Activity (MCF7 [26]): 84.3%; Activity (MCF7 [27]): 89.2%; Activity (MCF7 [28]): 1.33%; Activity (MCF7 [29]): 1.29%
6 | O=C(CCCN1CCCC1)Nc1ccc(NC(=O)c2cccc(NC(=O)Nc3cccc(C(=O)Nc4ccc(NC(=O)CCCN5CCCC5)cc4)c3)c2)cc1 | 10.1 | 12 | 17.1 |  | Active | 0.4 | 0.4 | 3.1 | 0.9 | < 1 ×10³ /M | > 400 | > 400 | > 400 | > 400 | > 50 | 36 | 11.1 | > 50 | > 50 | 1 | Activity (MCF7 [26]): 96%; Activity (MCF7 [30]): 81.5%; Activity (MCF7 [28]): 1.6%
7 | CN(C)c1ccc(Nc2c3ccc(NC(=O)CCN4CCCC4)cc3nc3cc(NC(=O)CCN4CCCC4)ccc23)cc1 | 20.1 | 25.9 | 25.3 | 11.2 | Active | 31 |  |  |  | 0.5 ×10⁶ /M |  |  |  |  | 6.3 |  |  |  | 10.7 | 4.5 | Activity [15]: inactive; Ratio IC50 (MCF7 [24]): 4.3
8 | O=C(CN1CCCC1)Nc1ccc(NC(=O)c2cccc(NC(=O)Nc3cccc(C(=O)Nc4ccc(NC(=O)CN5CCCC5)cc4)c3)c2)cc1 | 3.6 | 7.9 | 11.3 |  | Active | 1.4 | 2.1 | 5.1 | 14 | < 1 ×10³ /M | > 400 | > 400 | > 400 | > 400 | > 50 | 21 | 14.4 | > 50 | 16.4 | 0.3 | Activity (MCF7 [31]): 92.2%; Activity (MCF7 [32]): 73.1%; Activity (MCF7 [33]): 1%; Activity (MCF7 [34]): 1.7%
9 | O=C(CCN1CCCC1)Nc1cccc(NC(=O)c2ccc(NC(=O)Nc3ccc(C(=O)Nc4cccc(NC(=O)CCN5CCCC5)c4)cc3)cc2)c1 | 0.5 | 5.1 | 7.5 | 4.9 |  |  |  |  |  |  |  |  |  |  |  |  | 3.2 | 4.3 | > 50 | 11.6 | Ratio IC50 (MCF7 [24]): 15.6; Activity (MCF7 [19]): 82.9%; Activity (MCF7 [27]): 44%; Activity (MCF7 [35]): 3%; Activity (MCF7 [29]): 4.1%
